Calls of active or inactive are those of the source. The rule behind the calls is not given here.
What was measured:
NAD kinase 1 = target: T1, NAD kinase 1 (Listeria monocytogenes serotype 4b (strain F2365), UniProt Q721J8); experiment: Inhibition of Listeria monocytogenes NADK1 expressed in Escherichia coli assessed as inhibition constant measured every 32 secs for 32 mins by absorbance based analysis
T1 sequence (Q721J8 whole entry): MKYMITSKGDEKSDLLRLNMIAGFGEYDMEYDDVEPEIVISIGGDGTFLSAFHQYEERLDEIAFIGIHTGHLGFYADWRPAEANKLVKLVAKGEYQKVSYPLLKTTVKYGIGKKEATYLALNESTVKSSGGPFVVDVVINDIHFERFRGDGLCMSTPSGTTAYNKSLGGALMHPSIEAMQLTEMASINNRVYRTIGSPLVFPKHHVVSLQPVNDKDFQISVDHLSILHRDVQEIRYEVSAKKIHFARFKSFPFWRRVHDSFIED

Staphylococcus aureus [1] = experiment: Antibacterial activity against Staphylococcus aureus assessed as bacterial growth inhibition in presence of polymyxin B by microplate reader assay; type: functional, organism-based
In short: (§1)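 Same diluted-culture BHI set-up (S. aureus Xen36 in 25% PBS/10% DMSO; L. monocytogenes EGDe in 25% PBS/1% DMSO) with each compound plus polymyxin B at 20, 40, 60 or 80 µg/mL. Incubated shaking at 200 rpm, 37°C; growth monitored by microplate reader.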

Staphylococcus aureus [2] = experiment: Antibacterial activity against Staphylococcus aureus assessed as reduction in bacterial growth at 0.01 ug/ml incubated for 6 hrs by microplate reader assay; type: functional, organism-based; conditions: dose 0.01 µg/ml
In short: (§2)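 Overnight 37°C BHI cultures (S. aureus Xen36; L. monocytogenes EGDe) diluted 1:100 into BHI with compound at 0.01 µg/mL in 25% PBS/10% DMSO (S. aureus) or 25% PBS/1% DMSO (Listeria). Controls: vehicle and 10 µg/mL levofloxacin. Shaken at 200 rpm, 37°C, 6 h; growth read on plate reader as percent growth; n=6 biological replicates, one-way ANOVA.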

Listeria monocytogenes [3] = experiment: Antibacterial activity against Listeria monocytogenes assessed as bacterial growth inhibition in presence of polymyxin B by microplate reader assay; type: functional, organism-based
In short: as §1

Listeria monocytogenes [4] = experiment: Antibacterial activity against Listeria monocytogenes assessed as reduction in bacterial growth at 0.01 ug/ml incubated for 6 hrs by microplate reader assay; type: functional, organism-based; conditions: dose 0.01 µg/ml
In short: as §2

| SMILES | Ki (NAD kinase 1) [µM] | Activity (Staphylococcus aureus [1]) | Activity (Staphylococcus aureus [2]) | Activity (Listeria monocytogenes [3]) | Activity (Listeria monocytogenes [4]) |
| --- | --- | --- | --- | --- | --- |
| Nc1ncnc2c1ncn2[C@@H]1O[C@H](CN2CC#Cc3nc4c(N)ncnc4n3[C@@H]3O[C@H](CNC(=O)CC(=O)NCC2)[C@@H](O)[C@H]3O)[C@@H](O)[C@H]1O | 6.8 | Active | inactive | inactive | inactive |
| NCCS(=O)(=O)NC[C@H]1O[C@@H](n2c(C#CCOC[C@H]3O[C@@H](n4cnc5c(N)ncnc54)[C@H](O)[C@@H]3O)nc3c(N)ncnc32)[C@H](O)[C@@H]1O | 5.5 | – | – | – | – |
| Nc1ncnc2c1ncn2[C@@H]1O[C@H](CN2CC#Cc3nc4c(N)ncnc4n3[C@@H]3O[C@H](CNC(=O)NCCNC(=O)C2)[C@@H](O)[C@H]3O)[C@@H](O)[C@H]1O | 7.6 | Active | inactive | inactive | inactive |
| Nc1ncnc2c1ncn2[C@@H]1O[C@H](COCC#Cc2nc3c(N)ncnc3n2[C@@H]2O[C@H](CO)[C@@H](O)[C@H]2O)[C@@H](O)[C@H]1O | – | – | – | – | inactive |
| C[C@H]1COc2c(N3CCN(C)CC3)c(F)cc3c(=O)c(C(=O)O)cn1c23 | – | – | – | – | inactive |
| NCCS(=O)(=O)NC[C@H]1O[C@@H](n2c(C#CCN(CC(=O)O)C[C@H]3O[C@@H](n4cnc5c(N)ncnc54)[C@H](O)[C@@H]3O)nc3c(N)ncnc32)[C@H](O)[C@@H]1O | 91 | – | – | – | – |
| Nc1ncnc2c1ncn2[C@@H]1O[C@H](CN2CC#Cc3nc4c(N)ncnc4n3[C@@H]3O[C@H](CNC(=O)NCCCNC(=O)C2)[C@@H](O)[C@H]3O)[C@@H](O)[C@H]1O | 0.177 | Active | inactive | inactive | inactive |
| Nc1ncnc2c1ncn2[C@@H]1O[C@H](CN2CC#Cc3nc4c(N)ncnc4n3[C@@H]3O[C@H](CNS(=O)(=O)CCNC(=O)C2)[C@@H](O)[C@H]3O)[C@@H](O)[C@H]1O | 0.054 | Active | inactive | inactive | inactive |
| Nc1ncnc2c1ncn2[C@@H]1O[C@H](CN2CC#Cc3nc4c(N)ncnc4n3[C@@H]3O[C@H](CNC(=O)CNC(=O)C2)[C@@H](O)[C@H]3O)[C@@H](O)[C@H]1O | 15 | Active | inactive | inactive | inactive |
| Nc1ncnc2c1ncn2[C@@H]1O[C@H](CN2CC#Cc3nc4c(N)ncnc4n3[C@@H]3O[C@H](CNC(=O)CCNC(=O)C2)[C@@H](O)[C@H]3O)[C@@H](O)[C@H]1O | 0.504 | Active | inactive | inactive | inactive |

Second part, led by results:

| Ki (NAD kinase 1) [µM] | SMILES | Activity (Staphylococcus aureus [1]) | Activity (Staphylococcus aureus [2]) | Activity (Listeria monocytogenes [3]) | Activity (Listeria monocytogenes [4]) |
| --- | --- | --- | --- | --- | --- |
| 16 | NCCCNC(=O)NC[C@H]1O[C@@H](n2c(C#CCN(CC(=O)O)C[C@H]3O[C@@H](n4cnc5c(N)ncnc54)[C@H](O)[C@@H]3O)nc3c(N)ncnc32)[C@H](O)[C@@H]1O | – | – | – | – |
| 53 | NCCN(CC#Cc1nc2c(N)ncnc2n1[C@@H]1O[C@H](CNC(=O)CC(=O)O)[C@@H](O)[C@H]1O)C[C@H]1O[C@@H](n2cnc3c(N)ncnc32)[C@H](O)[C@@H]1O | – | – | – | – |
| 104 | NCC(=O)NC[C@H]1O[C@@H](n2c(C#CCN(CC(=O)O)C[C@H]3O[C@@H](n4cnc5c(N)ncnc54)[C@H](O)[C@@H]3O)nc3c(N)ncnc32)[C@H](O)[C@@H]1O | – | – | – | – |
| 19 | NCCC(=O)NC[C@H]1O[C@@H](n2c(C#CCN(CC(=O)O)C[C@H]3O[C@@H](n4cnc5c(N)ncnc54)[C@H](O)[C@@H]3O)nc3c(N)ncnc32)[C@H](O)[C@@H]1O | – | – | – | – |
| 18 | NCCNC(=O)NC[C@H]1O[C@@H](n2c(C#CCN(CC(=O)O)C[C@H]3O[C@@H](n4cnc5c(N)ncnc54)[C@H](O)[C@@H]3O)nc3c(N)ncnc32)[C@H](O)[C@@H]1O | – | – | – | – |
